Like-named read-outs stand apart in the source and are kept apart here.
Assays:
[1] = target: Pyruvate Dehydrogenase Kinase-1 (PDK-1) (Homo sapiens, UniProt Q15118); test: Pyruvate dehydrogenase kinase; assay type: biochemical; conditions: for inhibition at 100 µg/mL: read-out: PDK-1 mean inhibitory % ± SD
How it was run: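 PDK-1 activity measured by the Kinase-Glo luminescent method. Wells held 10× assay buffer (250 mM Tris–HCl, 50 mM MgCl₂, 5 mM EGTA, 10 mM EDTA, 10 mM DTT), test compound (25–300 μg), and added solutions of PDH E1 (10 μM), ATP (10 μM) and PDK-1 (20 μM) in KCl/K₃PO₄/MgCl₂ buffer. Incubated 30 min at 37 °C, then Kinase-Glo reagent for 10 min at room temperature, and luminescence read. Controls: PBS or 1% DMSO; sodium dichloroacetate 1000 μM as reference. Mean ± SD of two replicates.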

[2] = target: purified recombinant human LDHA protein (Homo sapiens, UniProt P00338); test: Lactate dehydrogenase; assay type: biochemical; conditions: for inhibition at 100 µg/mL: read-out: LDHA mean inhibitory % ± SD
[3] = DPPH radical scavenging effect; conditions: for IC50: read-out: DPPH mean IC50
How it was run: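 Ethanolic DPPH was mixed with an equal volume of each sample concentration, shaken, and kept 1 h at room temperature in the dark. Residual DPPH absorbance was read at 519 nm against a control without test compound. BHT was the positive control. Scavenging % was calculated from compound and control absorbances. IC50 was taken from the scavenging-versus-concentration plot. Values are means of two determinations ± SD.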

[4] = tested on: Enterococcus faecalis (ATCC 29122); test: Antibacterial assay; assay type: cell-based; conditions: ATCC29122, read-out: Enterococcus faecalis mean IC50 (μM)
How it was run: (§1)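 Hospital-collected standard isolates were grown fresh on nutrient agar and suspended in nutrient broth to 0.5 McFarland. Test compound was mixed with 2 × 10⁷ CFU/mL in sterile BHI and shaken 60 min at 37 °C. Samples were serially diluted in BHI, plated, and incubated 24 h at 37 °C. Residual CFU were compared with the initial inoculum. IC50 is the mean of two measurements. Ampicillin was the positive reference.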

E. coli (ATCC 25922) = test: Antibacterial assay; assay type: cell-based; conditions: Escherichia coli
How it was run: as §1

Cytotoxicity assay [5] = assay type: cell-based, human; conditions: human, LoVo cells (colorectal cancer cell line)
How it was run: (§2)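 ATCC-sourced cells were cultured 24 h at 37 °C in 5% CO₂ with test compound (25, 50, 75, 100, 200, 400 μg) diluted in DMEM with 10% FBS. LDH released into the supernatant was measured by end-point ELISA, with OD read at 550 nm. Controls were 0.1% Triton X-100 (positive) and medium alone (negative). Viability is % OD relative to control, at 100 μg final, mean ± SD (n = 2). IC50 was taken from the viability-versus-concentration plot.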

LoVo cells = test: Cytotoxicity assay; assay type: cell-based, human; conditions: for IC50: Homo sapiens, LoVo
How it was run: as §2

Cytotoxicity assay [6] = assay type: cell-based, human; conditions: human, HCT-116 cells (colorectal cancer cell line)
How it was run: as §2

HCT-116 cells = test: Cytotoxicity assay; assay type: cell-based, human; conditions: for IC50: Homo sapiens
How it was run: as §2

[7] = ATCC25922, read-out: E. coli mean IC50 (μM)
[8] = ATCC25922, read-out: E. coli mean IC50 (μg/mL) ± SD
[9] = PDK1 IC50 (μg/mL) ± SD, mean of two determinations
[10] = LDHA IC50 (μg/mL) ± SD, mean of two determinations
[11] = read-out: LoVo cells mean IC50 (μM)
[12] = read-out: LoVo cells mean IC50 (μg/mL) ± SD
[13] = HCT-116, read-out: HCT-116 mean IC50 (μM)
[14] = HCT-116, read-out: HCT-116 mean IC50 (μg/mL) ± SD

Chain of Pyruvate Dehydrogenase Kinase-1 (PDK-1) (Q15118 29-436): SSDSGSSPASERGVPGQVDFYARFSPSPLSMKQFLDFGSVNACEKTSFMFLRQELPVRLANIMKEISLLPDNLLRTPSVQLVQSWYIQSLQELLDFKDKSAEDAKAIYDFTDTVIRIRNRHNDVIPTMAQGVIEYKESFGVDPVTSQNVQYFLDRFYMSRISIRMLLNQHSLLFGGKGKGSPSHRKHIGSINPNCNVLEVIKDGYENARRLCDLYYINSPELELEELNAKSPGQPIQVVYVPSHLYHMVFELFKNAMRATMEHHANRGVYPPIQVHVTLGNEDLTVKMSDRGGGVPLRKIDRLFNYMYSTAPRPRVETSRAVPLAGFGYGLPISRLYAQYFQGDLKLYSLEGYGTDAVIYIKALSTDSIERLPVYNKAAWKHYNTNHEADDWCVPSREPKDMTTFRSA

N#Cc1c(N)sc2c1CCCC2 [1c, 2-amino-4,5,6,7-tetrahydro-benzo[b]thiophene-3-carbonitrile]
inhibition at 100 µg/mL [1]: 11.2 ± 3.18%
inhibition at 100 µg/mL [2]: 23.1 ± 3.05%
DPPH mean IC50 (μg/mL) ± SD [3]: 332.5 ± 17.68 µg/mL
IC50 [3]: 1870 µM
IC50 [4]: 119 µM
IC50 (E. coli (ATCC 25922); [7]): 147 µM
IC50 (E. coli (ATCC 25922); [8]): 26.2 ± 1.06 µg/mL

CCOC(=O)c1c(N)sc2c1CCC(c1ccccc1)C2 (stereo not drawn) [compound 1a, 2-amino-6-phenyl-4,5,6,7-tetrahydrobenzo[b]thiophene-3-carboxylic acid ethyl ester]
inhibition at 100 µg/mL [1]: 12.3 ± 1.91%
inhibition at 100 µg/mL [2]: 19.2 ± 3.18%
DPPH mean IC50 (μg/mL) ± SD [3]: 390.5 ± 13.44 µg/mL
IC50 [3]: 1300 µM
IC50 [4]: 146 µM
IC50 (E. coli (ATCC 25922); [7]): 82.6 µM
IC50 (E. coli (ATCC 25922); [8]): 24.9 ± 0.99 µg/mL

Cc1cc(C(C)(C)C)c(O)c(C(C)(C)C)c1 [BHT, butylated hydroxy toluene, reference compound]
DPPH mean IC50 (μg/mL) ± SD [3]: 54.0 ± 5.66 µg/mL
IC50 [3]: 245 µM

CCOC(=O)Nc1sc2c(c1C(=O)OCC)CCC(c1ccccc1)C2 (stereo not drawn) [3a, Ethyl 2-((Ethoxycarbonyl)amino)-6-phenyl-4,5,6,7-tetrahydrobenzo[b]thiophene-3-carboxylate]
inhibition at 100 µg/mL [1]: 21.5 ± 2.4%
inhibition at 100 µg/mL [2]: 28.8 ± 2.06%
DPPH mean IC50 (μg/mL) ± SD [3]: 665.0 ± 21.21 µg/mL
IC50 [3]: 1780 µM
IC50 [4]: 102 µM
IC50 (E. coli (ATCC 25922); [7]): 72.4 µM
IC50 (E. coli (ATCC 25922); [8]): 27.1 ± 0.35 µg/mL

N#Cc1c(N2C(=O)CCC2=O)sc2c1CCC(c1ccccc1)C2 (stereo not drawn) [compound 7, 2-(2,5-Dioxopyrrolidin-1-yl)-6-phenyl-4,5,6,7-tetrahydrobenzo[b]thiophene-3-carbonitrile]
IC50 ([1]; PDK1 IC50 (μM)): 428 µM
IC50 [1, 9]: 428 µM
inhibition at 100 µg/mL [1]: 35.9 ± 4.1%
IC50 ([2]; LDHA IC50 (μM)): 276 µM
IC50 [2, 10]: 276 µM
inhibition at 100 µg/mL [2]: 48.8 ± 5.3%
DPPH mean IC50 (μg/mL) ± SD [3]: 222.5 ± 17.68 µg/mL
IC50 [3]: 661 µM
IC50 [4]: 83.5 µM
IC50 (E. coli (ATCC 25922); [7]): 82.9 µM
IC50 (E. coli (ATCC 25922); [8]): 27.9 ± 2.26 µg/mL
viability at 24 h, 100 μg/mL (Cytotoxicity assay [5]): 51.5 ± 2.12%
IC50 (LoVo cells; [11]): 323 µM
IC50 (LoVo cells; [12]): 108 ± 3.54 µg/mL
viability at 24 h, 100 μg/mL (Cytotoxicity assay [6]): 47.2 ± 1.06%
IC50 (HCT-116 cells; [13]): 288 µM
IC50 (HCT-116 cells; [14]): 97 ± 2.83 µg/mL

CN(C)C=Nc1sc2c(c1C#N)CCC(c1ccccc1)C2 (stereo not drawn) [compound 9, N′-(3-Cyano-6-phenyl-4,5,6,7-tetrahydrobenzo[b]thiophen-2-yl)-N,N-dimethyl Formamidine]
inhibition at 100 µg/mL [1]: 36.5 ± 2.12%
inhibition at 100 µg/mL [2]: 32.6 ± 2.33%
DPPH mean IC50 (μg/mL) ± SD [3]: 210.0 ± 28.28 µg/mL
IC50 [3]: 679 µM
IC50 [4]: 111 µM
IC50 (E. coli (ATCC 25922); [7]): 94.9 µM
IC50 (E. coli (ATCC 25922); [8]): 29.4 ± 1.2 µg/mL
viability at 24 h, 100 μg/mL (Cytotoxicity assay [5]): 71.8 ± 2.55%
IC50 (LoVo cells; [11]): 642 µM
IC50 (LoVo cells; [12]): 198 ± 4.95 µg/mL
viability at 24 h, 100 μg/mL (Cytotoxicity assay [6]): 69 ± 1.41%
IC50 (HCT-116 cells; [13]): 524 µM
IC50 (HCT-116 cells; [14]): 162 ± 4.24 µg/mL

CCOC(=O)c1c(NC(=O)CN2CCOCC2)sc2c1CCC(c1ccccc1)C2 (stereo not drawn) [5a, Ethyl 2-(2-Morpholinoacetamido)-6-phenyl-4,5,6,7-tetrahydrobenzo[b]thiophene-3-carboxylate]
inhibition at 100 µg/mL [1]: 41 ± 2.83%
inhibition at 100 µg/mL [2]: 30.8 ± 1.7%
DPPH mean IC50 (μg/mL) ± SD [3]: 440.0 ± 28.28 µg/mL
IC50 [3]: 1030 µM
IC50 [4]: 62.2 µM
IC50 (E. coli (ATCC 25922); [7]): 62.8 µM
IC50 (E. coli (ATCC 25922); [8]): 26.9 ± 0.57 µg/mL

Triton X-100 [reference compound]
mean % of viable LoVo cells (positive control) (LoVo cells; 0.1% in assay medium): 0.00%
mean % of viable HCT-116 cell (positive control) (HCT-116 cells; 0.1% in assay medium): 0.00%

CC1(C)S[C@@H]2[C@H](NC(=O)[C@H](N)c3ccccc3)C(=O)N2[C@H]1C(=O)O [ampicillin, reference compound]
IC50 [4]: 36.5 µM
IC50 (E. coli (ATCC 25922); [7]): 58 µM
IC50 (E. coli (ATCC 25922); [8]): 20.2 ± 1.77 µg/mL

COc1ccc(C=Nc2sc3c(c2C#N)CCCC3)cc1O [compound 11, 2-((3-Hydroxy-4-methoxybenzylidene)amino)-4,5,6,7-tetrahydrobenzo[b]thiophene-3-carbonitrile]
inhibition at 100 µg/mL [1]: 23.7 ± 2.4%
inhibition at 100 µg/mL [2]: 29.6 ± 1.98%
DPPH mean IC50 (μg/mL) ± SD [3]: 332.5 ± 17.68 µg/mL
IC50 [3]: 1060 µM
IC50 [4]: 126 µM
IC50 (E. coli (ATCC 25922); [7]): 181 µM
IC50 (E. coli (ATCC 25922); [8]): 56.6 ± 1.98 µg/mL
viability at 24 h, 100 μg/mL (Cytotoxicity assay [5]): 63.8 ± 1.77%
IC50 (LoVo cells; [11]): 474 µM
IC50 (LoVo cells; [12]): 148 ± 4.24 µg/mL
viability at 24 h, 100 μg/mL (Cytotoxicity assay [6]): 60.5 ± 2.12%
IC50 (HCT-116 cells; [13]): 403 µM
IC50 (HCT-116 cells; [14]): 126 ± 4.25 µg/mL

CCOC(=O)c1c(NC(=O)c2cccs2)sc2c1CCC(c1ccccc1)C2 (stereo not drawn) [3e, Ethyl 6-Phenyl-2-(thiophene-2-carboxamido)-4,5,6,7-tetrahydrobenzo[b] thiophene-3-carboxylate]
inhibition at 100 µg/mL [1]: 18.4 ± 1.98%
inhibition at 100 µg/mL [2]: 18.4 ± 1.98%
DPPH mean IC50 (μg/mL) ± SD [3]: 595.0 ± 21.21 µg/mL
IC50 [3]: 1450 µM
IC50 [4]: 90.6 µM
IC50 (E. coli (ATCC 25922); [7]): 89.4 µM
IC50 (E. coli (ATCC 25922); [8]): 36.8 ± 1.7 µg/mL

CCOC(=O)Nc1sc2c(c1C#N)CCC(c1ccccc1)C2 (stereo not drawn) [compound 3b, Ethyl (3-Cyano-6-phenyl-4,5,6,7-tetrahydrobenzo[b]thiophen-2-yl)carbamate]
IC50 ([1]; PDK1 IC50 (μM)): 302 µM
IC50 [1, 9]: 302 µM
inhibition at 100 µg/mL [1]: 51.5 ± 3.54%
IC50 ([2]; LDHA IC50 (μM)): 892 µM
IC50 [2, 10]: 891 µM
inhibition at 100 µg/mL [2]: 19.3 ± 0.85%
DPPH mean IC50 (μg/mL) ± SD [3]: 130.0 ± 14.14 µg/mL
IC50 [3]: 398 µM
IC50 [4]: 83.5 µM
viability at 24 h, 100 μg/mL (Cytotoxicity assay [5]): 35.5 ± 2.12%
IC50 (LoVo cells; [11]): 250 µM
IC50 (LoVo cells; [12]): 81.5 ± 3.54 µg/mL
viability at 24 h, 100 μg/mL (Cytotoxicity assay [6]): 28 ± 1.41%
IC50 (HCT-116 cells; [13]): 218 µM
IC50 (HCT-116 cells; [14]): 71 ± 2.83 µg/mL

N#Cc1c(N)sc2c1CCC(c1ccccc1)C2 (stereo not drawn) [compound 1b, 2-amino-6-phenyl-4,5,6,7-tetrahydrobenzo[b]thiophene-3-carbonitrile]
IC50 ([1]; PDK1 IC50 (μM)): 224 µM
IC50 [1, 9]: 224 µM
inhibition at 100 µg/mL [1]: 87 ± 2.83%
IC50 ([2]; LDHA IC50 (μM)): 252 µM
IC50 [2, 10]: 252 µM
inhibition at 100 µg/mL [2]: 74.1 ± 2.97%
DPPH mean IC50 (μg/mL) ± SD [3]: 110.0 ± 14.14 µg/mL
IC50 [3]: 432 µM
IC50 [4]: 83.4 µM
viability at 24 h, 100 μg/mL (Cytotoxicity assay [5]): 56.5 ± 0.71%
viability at 24 h, 100 μg/mL (Cytotoxicity assay [6]): 53.5 ± 2.12%

Source: paper PMC8567357 (ACS Omega, 2021)
